Screens (PubChem)
TAAR1 agonist – human TAAR1 agonism | actives 0.99% (n = 360,000) | CHO RD-HGA16 TAAR1, Fluo-8 calcium fluorescence; vehicle wells 0%, saturating PEA agonist 100% | activation, % at 3 µM;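 active = activation above the mean activation of all test compounds in the run plus 3 SD, cut at about 38% in these data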
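Assay system – CHO-derived RD-HGA16 cells with stable Gα16 and human TAAR1 · Compound dosing – one-point dosing at 3 µM (nominal) · Incubation – 17-24 h seeding, 75 min 37 °C dye, 30 min RT · Measured by – kinetic Fluo-8 calcium fluorescence · Control set – DMSO vehicle as 0%, PEA at EC100 as 100% · Repeats – single well for each compound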
TAAR1 antag – human TAAR1 antagonism; actives 1.5% (n = 360,000); CHO RD-HGA16 TAAR1, Fluo-8 calcium fluorescence, antagonist; Q96RJ0; inhibition, % at 3 µM;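 active = inhibition above a per-plate cutoff, the mean inhibition of test compounds on that plate plus 3 SD, cut at about 49% in these data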;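 also: 0% = DMSO plus EC80 beta-PEA response and 100% = DMSO alone without agonist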
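test system = CHO RD-HGA16 cells bearing hTAAR1 | replication = singlicate | controls = DMSO-only wells and EC80 β-PEA-stimulated wells | reagent = EC80 β-phenethylamine stimulus | read-out basis = percent inhibition of PEA-evoked calcium signal, max/basal emission ratio | schedule = seeding 17-24 h prior, 75-min 37 °C, 30-min RT dye loading | signal = kinetic Fluo-8 calcium fluorescence measurement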
OX1R antag-1 – human HCRTR1 antagonism | O43613 | CHO/OX1R cells, Fluo-8 calcium fluorescence, orexin A | inhibition, % at 5 µM | actives 0.43% (n = 330,000) | AID 434989;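 active = inhibition above its plate's threshold, mean inhibition of all tested compounds on the plate plus 3 SD, cut at about 37% in these data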;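 also: 0% = orexin A challenge wells and 100% = SB-334867-A antagonist wells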
Target sequence (O43613 whole entry, looked up): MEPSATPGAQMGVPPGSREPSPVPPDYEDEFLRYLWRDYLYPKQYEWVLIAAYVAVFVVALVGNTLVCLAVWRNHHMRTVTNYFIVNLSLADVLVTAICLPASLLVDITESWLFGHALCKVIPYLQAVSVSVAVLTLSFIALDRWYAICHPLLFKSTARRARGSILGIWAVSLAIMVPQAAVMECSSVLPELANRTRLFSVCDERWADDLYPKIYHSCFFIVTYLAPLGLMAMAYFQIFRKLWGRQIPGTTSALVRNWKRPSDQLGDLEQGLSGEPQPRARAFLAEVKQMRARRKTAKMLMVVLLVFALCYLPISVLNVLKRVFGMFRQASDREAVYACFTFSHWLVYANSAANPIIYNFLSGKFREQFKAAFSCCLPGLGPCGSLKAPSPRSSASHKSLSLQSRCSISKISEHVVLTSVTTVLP
OX1R antag-2 – blocks the human orexin 1 receptor | O43613 | OX1R-expressing cells, FRET antagonist read-out | inhibition, % at 6.6 µM | actives 1.8% (n = 330,000); in the data active = inhibition mostly above about 38%, no sharp cut-off; inactive = mostly below about 40%;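 also: 0% = agonist challenge alone and 100% = reference antagonist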
CHO parental Ca – counter-screen: ATP calcium response change in parental CHO cells; actives 0.63% (n = 330,000); inhibition, % at 5.6 µM; parental CHO-K1, ATP-induced calcium, Fluo-8 fluorescence;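 active = inhibition above that plate's mean sample inhibition plus 3 SD, cut at about 26% in these data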;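 also: 0% = ATP-challenged DMSO wells and 100% = DMSO wells without ATP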
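Measured by: calcium-sensitive Fluo-8 fluorescence / Test system: CHO parental line / Controls: ATP-challenged DMSO wells low, unchallenged DMSO wells high / Measure: % inhibition / Compound: single nominal dose of 5.6 µM per compound / Replicates: single well per compound, no replicates / Reagent: ATP as calcium-mobilizing challenge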
GPR7 antag – blocks human GPR7 receptor signaling; P48145; GPR7-expressing cells, fluorescence antagonist assay; inhibition, % at 4.4 µM; actives 1.1% (n = 290,000); in the data active = inhibition above about 16%, passing the limit was not always enough;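 also: cells stimulated with the agonist NPW; 0% = agonist with vehicle and 100% = vehicle without agonist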
Starred values were filed as active, the others as inactive; nt = not tested or not shown. Hits are enriched below; roughly 4.6% of the tested compounds scored in any of these assays.

SMILES | TAAR1 agonist | TAAR1 antag | OX1R antag-1 | OX1R antag-2 | CHO parental Ca | GPR7 antag
OC(CNCCC1C=Nc2ccccc21)Cn1c2ccc(Cl)cc2c2cc(Cl)ccc21 (configuration not stated) | 40* | 42 | 39 | 3 | 56* | 6
CC(=O)n1c2ccccc2c2c1c1ccccc1n2C | 2 | 9 | -1 | 61* | -20 | -9
Cc1nc2cc(-c3ccccc3)nn2c(C)c1CCC(=O)NC(C)c1ccc2c(c1)OCCO2 (configuration not stated) | -1 | -4 | -5 | 52* | -20 | -1
Cc1csc(NC(=O)CCS(=O)(=O)c2ccc(Br)cc2)n1 | 3 | 12 | -4 | 6 | -9 | -18
O=C(c1ccc([N+](=O)[O-])cc1)N(c1ccccn1)c1ccccn1 | 4 | -9 | -11 | 74* | 1 | 2
COc1ccc(S(=O)(=O)N2CCN(Cc3cccc(OC)c3OC)CC2)cc1 | 0 | 13 | -31 | 7 | -26 | -5
CCSc1nnc(NC(=O)CSc2nc(CC)nc3c2c(=O)n(C)c(=O)n3C)s1 | 1 | -3 | -16 | 6 | -4 | -12
O=C(c1cc(COc2cccc3cnccc23)on1)N1CCCC(CCCO)C1 (configuration not stated) | 12 | 37 | 26 | 51 | 59* | 13
NC(=O)c1ccc(NCc2ccco2)c([N+](=O)[O-])c1 | 5 | 9 | -1 | 128* | -2 | -5
O=C(CN1C2CCCC1CC(NC(=O)c1ccccc1)C2)Nc1ccccc1C(F)(F)F (configuration not stated) | -2 | -10 | -10 | 68* | -12 | -5
COc1cccc(-c2cc(C(=O)Nc3ccncc3)c3ccccc3n2)c1 | 5 | 39 | -23 | 18 | -13 | -16
CCC1(c2ccccc2)NC(=O)N(CC(=O)Nc2ccccc2C(=O)N2CCCCC2)C1=O (configuration not stated) | 6 | 11 | -23 | 9 | -27 | nt
CCN(CC)CCCNC(=O)N[C@@H](Cc1ccccc1)C(=O)O | -1 | 3 | 1 | 14 | -5 | -12
CCOC(=O)c1ccc(NS(=O)(=O)c2c(N)[nH]c(=O)[nH]c2=O)cc1 | 7 | 12 | -4 | 11 | -4 | nt
CCCCCCCCC#Cc1nc(C)ccc1OC | 6 | 6 | 42 | 10 | 48* | nt
COc1ccc(C(=O)CSc2nnc(NC(=O)C3CC(=O)N(c4ccccc4C)C3)s2)cc1 (configuration not stated) | 9 | 53* | -12 | 4 | -4 | -4
CCOc1ccccc1N(C(=O)c1snc(C(N)=O)c1N)C(C(=O)NC1CCCC1)c1ccco1 (configuration not stated) | 9 | 1 | -26 | 12 | -14 | 21*
COc1cc(NC(=S)NC(=O)c2ccccc2F)ccc1NC(=O)c1cccs1 | 5 | -13 | -38 | 13 | -17 | -10
CC(C)c1nnc(NC(=O)C2c3ccccc3Oc3ccccc32)s1 | 42* | -2 | -12 | 2 | -9 | 4
CN(C)S(=O)(=O)c1ccc(Cl)c(NC(=O)COC(=O)c2cc(-c3ccccc3)nc3ccccc23)c1 | 4 | 52* | -3 | 11 | -5 | -7
COc1ccc(NC(=O)/C=C/c2ccc(S(=O)(=O)N3CCOCC3)cc2)cc1 | 8 | 8 | 11 | 9 | -5 | nt
CN(C)c1cc(-c2ccc(Cl)cc2)oc(=O)c1Cl | -1 | 0 | -32 | 16 | -16 | -13
CC(C)(O)C(O)COc1c2ccoc2cc2oc(=O)ccc12 (configuration not stated) | 2 | -6 | 2 | 12 | -4 | -15
COCCC1CCCCN1C(=O)c1cc(COc2ccc(-n3cncn3)cc2)on1 (configuration not stated) | 6 | 10 | 22 | 47 | 53* | 14
CCCCN(Cc1cc2cc(OC)ccc2[nH]c1=O)C(=O)COc1ccccc1 | 5 | -8 | -31 | 27 | -11 | -6
CC(=O)OCCN(C)c1cc(SC(C)C)c2nonc2c1[N+](=O)[O-] | 1 | 20 | -21 | 27 | -1 | -9
CCOC(=O)c1cccc(NC(=O)C2CCN(S(=O)(=O)c3cnc[nH]3)CC2)c1 | 0 | 0 | 10 | 1 | 0 | 0
O=C(NCc1cccc(F)c1)c1cccc2c1C(=O)c1ccc(N3CCC(Cc4ccccc4)CC3)cc1S2(=O)=O | nt | nt | 40 | 15 | 42* | nt
